According to ChEMBL document CHEMBL1649298, “Correlation between vancomycin MIC values and those of other agents against gram-positive bacteria among patients with bloodstream infections caused by methicillin-resistant Staphylococcus aureus” (2009):
≈ marks a conversion by molar mass, not a printed value.

What was measured:
Type in all cases: functional
[1] = tested on: Staphylococcus aureus; test: microbe, parasite or virus in culture
[2] = tested on: Staphylococcus aureus; test: Antibacterial activity against methicillin-resistant Staphylococcus aureus isolated form patient blood measured after 18 to 24 hrs on day 1 isolation by Etest
In short: (§1)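 MRSA bloodstream isolates came from 120 patients at a tertiary care hospital between January 2005 and May 2007. MICs were read by Etest. Each patient's isolates were grouped as day 1 (index) or post-day 1 (subsequent).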

[3] = tested on: Staphylococcus aureus; test: Antibacterial activity against methicillin-resistant Staphylococcus aureus isolated form patient blood measured after 18 to 24 hrs on day 1 post isolation by Etest
In short: as §1

Structure (SMILES)	MIC [1] [µg/mL]	MIC50 [1] [µg/mL]	MIC90 [1] [µg/mL]	MIC [2] [µg/mL]	MIC50 [2] [µg/mL]	MIC90 [2] [µg/mL]	MIC [3] [µg/mL]	MIC50 [3] [µg/mL]	MIC90 [3] [µg/mL]
CCCCCCCCCC(=O)N[C@@H](Cc1c[nH]c2ccccc12)C(=O)N[C@H](CC(N)=O)C(=O)N[C@@H](CC(=O)O)C(=O)N[C@@H]1C(=O)NCC(=O)N[C@@H](CCCN)C(=O)N[C@@H](CC(=O)O)C(=O)N[C@H](C)C(=O)N[C@@H](CC(=O)O)C(=O)NCC(=O)N[C@H](CO)C(=O)N[C@@H]([C@H](C)CC(=O)O)C(=O)N[C@@H](CC(=O)c2ccccc2N)C(=O)O[C@@H]1C	0.13 (≈ 0.0802 µM)	0.38 (≈ 0.234 µM)	0.75 (≈ 0.463 µM)	0.13 (≈ 0.0802 µM)	0.5 (≈ 0.309 µM)	0.75 (≈ 0.463 µM)	0.19 (≈ 0.117 µM)	0.5 (≈ 0.309 µM)	1 (≈ 0.617 µM)
CC(=O)NC[C@H]1CN(c2ccc(N3CCOCC3)c(F)c2)C(=O)O1 [LINEZOLID]	0.75 (≈ 2.22 µM)	0.75 (≈ 2.22 µM)	1 (≈ 2.96 µM)	0.38 (≈ 1.13 µM)	0.75 (≈ 2.22 µM)	1.5 (≈ 4.45 µM)	0.38 (≈ 1.13 µM)	1 (≈ 2.96 µM)	1.5 (≈ 4.45 µM)
CN(C)c1cc(NC(=O)CNC(C)(C)C)c(O)c2c1C[C@H]1C[C@H]3[C@H](N(C)C)C(O)=C(C(N)=O)C(=O)[C@@]3(O)C(O)=C1C2=O [TIGECYCLINE]	0.09 (≈ 0.154 µM)	0.13 (≈ 0.222 µM)	0.2 (≈ 0.341 µM)	0.09 (≈ 0.154 µM)	0.19 (≈ 0.324 µM)	0.25 (≈ 0.427 µM)	0.09 (≈ 0.154 µM)	0.19 (≈ 0.324 µM)	0.25 (≈ 0.427 µM)
CN[C@H](CC(C)C)C(=O)N[C@H]1C(=O)N[C@@H](CC(N)=O)C(=O)N[C@H]2C(=O)N[C@H]3C(=O)N[C@H](C(=O)N[C@H](C(=O)O)c4cc(O)cc(O)c4-c4cc3ccc4O)[C@H](O)c3ccc(c(Cl)c3)Oc3cc2cc(c3O[C@@H]2O[C@H](CO)[C@@H](O)[C@H](O)[C@H]2O[C@H]2C[C@](C)(N)[C@H](O)[C@H](C)O2)Oc2ccc(cc2Cl)[C@H]1O [VANCOMYCIN]					1.5 (≈ 1.04 µM)	1.5 (≈ 1.04 µM)		1.5 (≈ 1.04 µM)	2 (≈ 1.38 µM)
